Active and inactive are the calls of the source. The rule behind the calls is not given here.
Experiments:
Aurora kinase B [1] = biological target: T1, Aurora kinase B (Homo sapiens, UniProt Q96GD4); assay: Inhibition of human recombinant full length Aurora-B (1 to 344 residues) expressed in Sf9 cells after 90 mins by kinase-glo luminescence assay
Aurora kinase A [2] = biological target: T2, Aurora kinase A (Homo sapiens, UniProt O14965); assay: Inhibition of GST-tagged human recombinant Aurora A kinase domain (123 to 401 residues) expressed in Sf9 cells after 120 mins by kinase-glo luminescence assay
T2 sequence (O14965 whole entry): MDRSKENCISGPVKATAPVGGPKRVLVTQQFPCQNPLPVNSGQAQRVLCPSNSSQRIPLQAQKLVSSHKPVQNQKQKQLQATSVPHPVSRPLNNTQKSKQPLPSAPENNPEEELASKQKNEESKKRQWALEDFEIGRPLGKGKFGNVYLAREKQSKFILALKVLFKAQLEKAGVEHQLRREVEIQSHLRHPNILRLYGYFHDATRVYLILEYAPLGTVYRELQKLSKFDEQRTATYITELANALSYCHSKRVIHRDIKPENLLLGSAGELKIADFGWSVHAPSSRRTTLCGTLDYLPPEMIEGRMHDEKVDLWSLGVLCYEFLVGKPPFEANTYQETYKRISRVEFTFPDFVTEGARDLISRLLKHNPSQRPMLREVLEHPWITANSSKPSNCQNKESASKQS

Aurora kinase A [3] = biological target: T2, Aurora kinase A; assay: Inhibition of Aurora-A autophosphorylation at Thr288 in human HCT116 cells after 1 hr by Western blot analysis; type: cell-based
Outline: (§1)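 HCT116 cells arrested in mitosis with 200 nM nocodazole for 24 h, then exposed to compound for 1 h over 9 concentrations. Lysed in Laemmli buffer, SDS-PAGE, PVDF immunoblot for phospho-Aurora-A Thr288 / Aurora-B Thr232 with HRP secondary and chemiluminescence. IC50 derived from blot profiles.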

HCT-116 = assay: Cytotoxicity against human HCT116 cells; type: functional, cell-based
HeLa [4] = assay: Increase in mitotic index in human HeLa cells after 10 to 12 hrs post thymidine block by pHH3Ser10/Hoechst33342 staining-based immunofluorescence analysis; type: functional, cell-based
Outline: (§2)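 HeLa cells synchronized by thymidine block, released and treated with compound, fixed at set times (4% paraformaldehyde, 30 min), permeabilized with 0.1% Triton X-100, blocked in 1% BSA. Stained with anti-pHH3Ser10 (1:500, 1.5 h, RT) and Alexa-594 secondary, Hoechst 33342 counterstain. Mitotic index is the percentage of pHH3Ser10-positive cells among about 2000-3000 cells per condition.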

Aurora kinase B [5] = biological target: T1, Aurora kinase B; assay: Inhibition of Aurora-B autophosphorylation at Thr232 in human HCT116 cells after 1 hr by Western blot analysis; type: cell-based; outline: as §1
Detroit 551 = assay: Cytotoxicity against human Detroit 551 cells; type: cell-based
HeLa [6] = assay: Decrease in mitotic index in human HeLa cells after 10 to 12 hrs post thymidine block by pHH3Ser10/Hoechst33342 staining-based immunofluorescence analysis; type: functional, cell-based; outline: as §2

T1 sequence (Q96GD4 whole entry, the tested form may be a part): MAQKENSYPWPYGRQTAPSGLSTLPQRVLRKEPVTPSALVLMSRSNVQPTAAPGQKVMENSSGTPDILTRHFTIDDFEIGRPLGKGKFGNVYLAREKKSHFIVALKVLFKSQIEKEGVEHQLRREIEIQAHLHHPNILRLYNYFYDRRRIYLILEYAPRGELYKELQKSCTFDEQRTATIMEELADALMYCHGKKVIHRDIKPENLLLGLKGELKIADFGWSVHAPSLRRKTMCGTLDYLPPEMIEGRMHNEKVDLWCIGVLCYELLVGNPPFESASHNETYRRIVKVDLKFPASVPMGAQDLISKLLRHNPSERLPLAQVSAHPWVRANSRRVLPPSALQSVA

| SMILES | IC50 (Aurora kinase B [1]) | IC50 (Aurora kinase A [2]) | IC50 (Aurora kinase A [3]) | IC50 (HCT-116) | Activity (HeLa [4]) | IC50 (Aurora kinase B [5]) | IC50 (Detroit 551) | Activity (HeLa [6]) |
| --- | --- | --- | --- | --- | --- | --- | --- | --- |
| CC(C)Cc1cccc(NC(=O)Nc2ccc(CCNc3ncnc4oc(-c5ccccc5)c(Cl)c34)cc2)c1 | > 1000 nM | 247 nM |  |  |  |  |  |  |
| O=C(Nc1ccc(CCNc2ncnc3oc(-c4ccccc4)c(Cl)c23)cc1)Nc1cccc(CN2CCCCC2)c1 | 102 nM | 90.2 nM |  |  |  |  |  |  |
| CC(C)c1ccccc1NC(=O)Nc1ccc(CCNc2ncnc3oc(-c4ccccc4)c(Cl)c23)cc1 | 336 nM | 525 nM |  |  |  |  |  |  |
| CN(C)Cc1cccc(NC(=O)Nc2ccc(CCNc3ncnc4oc(-c5ccccc5)c(Cl)c34)cc2)c1 | 199 nM | 20 nM | 59.9 nM | 578 nM | Active | > 10000 nM | 5000 nM |  |
| CCN(CC)Cc1cccc(NC(=O)Nc2ccc(CCNc3ncnc4oc(-c5ccccc5)c(Cl)c34)cc2)c1 | 121 nM | 21.5 nM |  |  |  |  |  |  |
| CC(C)Cc1ccccc1NC(=O)Nc1ccc(CCNc2ncnc3oc(-c4ccccc4)c(Cl)c23)cc1 | 700 nM | > 1000 nM |  |  |  |  |  |  |
| CC(C)c1ccc(NC(=O)Nc2ccc(CCNc3ncnc4oc(-c5ccccc5)c(Cl)c34)cc2)cc1 | > 1000 nM | > 1000 nM |  |  |  |  |  |  |
| CN(C)Cc1ccccc1NC(=O)Nc1ccc(CCNc2ncnc3oc(-c4ccccc4)c(Cl)c23)cc1 |  |  | 73.4 nM | 70 nM |  | 23.7 nM | 3100 nM | Active |
| Cc1ccc(NC(=O)Nc2ccc(CCNc3ncnc4oc(-c5ccccc5)c(Cl)c34)cc2)cc1 | 73.3 nM | 55.5 nM |  |  |  |  |  |  |
| CC(C)c1cccc(NC(=O)Nc2ccc(CCNc3ncnc4oc(-c5ccccc5)c(Cl)c34)cc2)c1 | 657 nM | 233 nM |  |  |  |  |  |  |
| CCc1ccccc1NC(=O)Nc1ccc(CCNc2ncnc3oc(-c4ccccc4)c(Cl)c23)cc1 | 66.2 nM | 178 nM |  |  |  |  |  |  |
| CCN(C)Cc1cccc(NC(=O)Nc2ccc(CCNc3ncnc4oc(-c5ccccc5)c(Cl)c34)cc2)c1 | 140 nM | 9 nM | 132 nM | 342 nM |  | > 10000 nM | 9700 nM |  |
| CN(C)Cc1ccc(NC(=O)Nc2ccc(CCNc3ncnc4oc(-c5ccccc5)c(Cl)c34)cc2)cc1 | 455 nM | 98.3 nM |  |  |  |  |  |  |
| O=C(Nc1ccc(CCNc2ncnc3oc(-c4ccccc4)c(Cl)c23)cc1)Nc1ccc(CN2CCC(O)CC2)cc1 | 353 nM | 150 nM |  |  |  |  |  |  |
| CC(C)Cc1ccc(NC(=O)Nc2ccc(CCNc3ncnc4oc(-c5ccccc5)c(Cl)c34)cc2)cc1 | > 1000 nM | > 1000 nM |  |  |  |  |  |  |
| O=C(Nc1ccc(CCNc2ncnc3oc(-c4ccccc4)c(Cl)c23)cc1)Nc1cccc(CN2CCC(O)CC2)c1 | 83.6 nM | 67.8 nM |  |  |  |  |  |  |
| Cc1ccccc1NC(=O)Nc1ccc(CCNc2ncnc3oc(-c4ccccc4)c(Cl)c23)cc1 | 60.2 nM | 83.2 nM |  |  |  |  |  |  |
| CCN(CC)Cc1ccc(NC(=O)Nc2ccc(CCNc3ncnc4oc(-c5ccccc5)c(Cl)c34)cc2)cc1 | 835 nM | 232 nM |  |  |  |  |  |  |
| O=C(Nc1ccccc1)Nc1ccc(CCNc2ncnc3oc(-c4ccccc4)c(Cl)c23)cc1 | 66.3 nM | 52 nM | 390 nM | 153 nM | Active | 191 nM | 7300 nM |  |
| CCN(CC)Cc1ccccc1NC(=O)Nc1ccc(CCNc2ncnc3oc(-c4ccccc4)c(Cl)c23)cc1 | 526 nM | 462 nM |  |  |  |  |  |  |
| Cc1cccc(NC(=O)Nc2ccc(CCNc3ncnc4oc(-c5ccccc5)c(Cl)c34)cc2)c1 | 74.9 nM | 52.6 nM |  |  |  |  |  |  |
| CCc1cccc(NC(=O)Nc2ccc(CCNc3ncnc4oc(-c5ccccc5)c(Cl)c34)cc2)c1 | 86.1 nM | 66.3 nM |  |  |  |  |  |  |
| O=C(Nc1ccc(CCNc2ncnc3oc(-c4ccccc4)c(Cl)c23)cc1)Nc1ccccc1CN1CCC(O)CC1 | 78.9 nM | 228 nM | 1510 nM | 310 nM |  | 133 nM | 3500 nM | Active |
| O=C(Nc1ccc(CCNc2ncnc3oc(-c4ccccc4)c(Cl)c23)cc1)Nc1ccccc1CN1CCCCC1 | 122 nM | 198 nM |  |  |  |  |  |  |
| O=C(Nc1ccc(CCNc2ncnc3oc(-c4ccccc4)c(Cl)c23)cc1)Nc1ccc(CN2CCCCC2)cc1 | 976 nM | 451 nM |  |  |  |  |  |  |
| CCc1ccc(NC(=O)Nc2ccc(CCNc3ncnc4oc(-c5ccccc5)c(Cl)c34)cc2)cc1 | 443 nM | 139 nM |  |  |  |  |  |  |

— ChEMBL document CHEMBL4152212, “Design and synthesis of BPR1K653 derivatives targeting the back pocket of Aurora kinases for selective isoform inhibition” (Eur J Med Chem, 2018)
